Experimental data published in ChEMBL document CHEMBL3244396, “Synthesis and antileukemic activity of 5-substituted 2,3-dihydro-6,7-bis(hydroxymethyl)-1H-pyrrolizine diesters” (J Med Chem, 1977).
In brackets after ≈: the same amount, converted by molar mass.

Assays:
L1210 [1] = assay: Antileukemic activity against mouse L1210 cells allografted in female BDF1 mouse assessed as host mean survival time at 200 mg/kg, ip administered daily for 9 days as Klucel suspension starting 24 hrs after tumor inoculation relative to control; format: functional; details: route intraperitoneal
Outline: (§1)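 L1210 leukemia given as an ascitic fluid cell inoculum, ip, to mice of the strain and sex in each line. Test material was given ip for nine daily doses starting 24 h after inoculation, in a Klucel (hydroxypropylcellulose) suspension. Read-out is mean survival time as %T/C versus controls, with >125 taken as significant.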

L1210 [2] = assay: Antileukemic activity against mouse L1210 cells allografted in female BDF1 mouse assessed as change in body weight at 100 mg/kg, ip administered daily for 9 days as Klucel suspension starting 24 hrs after tumor inoculation; format: functional; details: route intraperitoneal
Outline: (§2)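 Ascitic fluid carrying L1210 cells was inoculated ip. Compound was given ip as a Klucel (hydroxypropylcellulose) suspension in nine daily doses, starting 24 h after inoculation. Body-weight difference (treated minus control) was recorded on day 5. Survival was scored as %T/C of mean survival time.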

L1210 [3] = assay: Antileukemic activity against mouse L1210 cells allografted in female BDF1 mouse assessed as host mean survival time at 100 mg/kg, ip administered daily for 9 days as Klucel suspension starting 24 hrs after tumor inoculation relative to control; format: functional; details: route intraperitoneal; outline: as §1
P388 [4] = assay: Antitumor activity against mouse P388 cells allografted in female CDF1 mouse assessed as disease cures by measuring 30-days host survival at 100 mg/kg, ip administered daily for 9 days as saline with Tween-80 solution starting 24 hrs after tumor inoculation relative to control; format: functional; details: route intraperitoneal
Outline: (§3)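 P388 ascitic cell inoculum given ip to CDF1 mice of the sex in each line. Nine daily ip doses in saline with Tween-80 as vehicle, starting 24 h after inoculation. Median survival time expressed as %T/C (>125 significant); "cure" defined as 30-day survival.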

P388 [5] = assay: Antitumor activity against mouse P388 cells allografted in female CDF1 mouse assessed as change in body weight at 200 mg/kg, ip administered daily for 9 days as saline with Tween-80 solution starting 24 hrs after tumor inoculation; format: functional; details: route intraperitoneal
Outline: (§4)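 Ascitic fluid carrying P388 cells was inoculated ip. Compound was given ip in nine daily doses, starting 24 h after inoculation, in Klucel (hydroxypropylcellulose) suspension or in saline with Tween-80. Body-weight difference (treated minus control) was recorded on day 5. Survival was scored as %T/C of median survival time, and 30-day survival counted as cure.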

L1210 [6] = assay: Antileukemic activity against mouse L1210 cells allografted in female BDF1 mouse assessed as change in body weight at 50 mg/kg, ip administered daily for 9 days as Klucel suspension starting 24 hrs after tumor inoculation; format: functional; details: route intraperitoneal; outline: as §2
Mus musculus [7] = assay: Toxicity in female BDF1 mouse allografted with mouse L1210 cells assessed as animal survival at 100 mg/kg, ip administered daily for 9 days as Klucel suspension starting 24 hrs after tumor inoculation measured on fifth day; format: organism-based; design: dose 100 mg/kg, route intraperitoneal; details: in vivo
Outline: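 Female BDF1 mice bearing ip ascitic L1210 inoculum got nine daily ip doses in a Klucel suspension, starting 24 h after tumor inoculation. Toxicity was scored as toxicity-day survivors out of the group, recorded on the fifth day. Animal weight difference (T − C) was also tabulated.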

P388 [8] = assay: Antitumor activity against mouse P388 cells allografted in female CDF1 mouse assessed as disease cures by measuring 30-days host survival at 400 mg/kg, ip administered daily for 9 days as saline with Tween-80 solution starting 24 hrs after tumor inoculation relative to control; format: functional; details: route intraperitoneal; outline: as §3
P388 [9] = assay: Antitumor activity against mouse P388 cells allografted in female CDF1 mouse assessed as disease cures by measuring 30-days host survival at 200 mg/kg, ip administered daily for 9 days as saline with Tween-80 solution starting 24 hrs after tumor inoculation relative to control; format: functional; details: route intraperitoneal; outline: as §3
Mus musculus [10] = assay: Toxicity in female BDF1 mouse allografted with mouse L1210 cells assessed as animal survival at 50 mg/kg, ip administered daily for 9 days as Klucel suspension starting 24 hrs after tumor inoculation measured on fifth day; format: organism-based; design: dose 50 mg/kg, route intraperitoneal; details: in vivo
Outline: (§5)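 L1210 leukemia passaged as ascitic fluid and inoculated ip. Test agent given ip as a Klucel (hydroxypropylcellulose) suspension, nine daily doses starting 24 h after tumor inoculation. Acute toxicity read as toxicity-day survivors per group (out of 6), recorded on day 5. Animal weight difference T − C was also recorded. Follows NCI screening protocols.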

Mus musculus [11] = assay: Toxicity in female CDF1 mouse allografted with mouse P388 cells assessed as animal survival at 100 mg/kg, ip administered daily for 9 days as saline with Tween-80 solution starting 24 hrs after tumor inoculation; format: organism-based; design: dose 100 mg/kg, route intraperitoneal; details: in vivo
Outline: (§6)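 P-388 leukemia ascitic fluid implanted ip. Compound dosed ip in saline with Tween-80 vehicle, once daily for nine doses from 24 h after tumor inoculation. Acute toxicity scored as toxicity-day survivors per group. Survival was followed up to 30 days, with 30-day survival counted as "cure". Follows NCI screening protocols.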

Mus musculus [12] = assay: Toxicity in female CDF1 mouse allografted with mouse P388 cells assessed as animal survival at 200 mg/kg, ip administered daily for 9 days as saline with Tween-80 solution starting 24 hrs after tumor inoculation; format: organism-based; design: dose 200 mg/kg, route intraperitoneal; details: in vivo; outline: as §6
Mus musculus [13] = assay: Toxicity in female CDF1 mouse allografted with mouse P388 cells assessed as animal survival at 400 mg/kg, ip administered daily for 9 days as saline with Tween-80 solution starting 24 hrs after tumor inoculation; format: organism-based; design: dose 400 mg/kg, route intraperitoneal; details: in vivo; outline: as §6
P388 [14] = assay: Antitumor activity against mouse P388 cells allografted in female CDF1 mouse assessed as change in body weight at 100 mg/kg, ip administered daily for 9 days as saline with Tween-80 solution starting 24 hrs after tumor inoculation; format: functional; details: route intraperitoneal; outline: as §4
P388 [15] = assay: Antitumor activity against mouse P388 cells allografted in female CDF1 mouse assessed as change in body weight at 400 mg/kg, ip administered daily for 9 days as saline with Tween-80 solution starting 24 hrs after tumor inoculation; format: functional; details: route intraperitoneal; outline: as §4
L1210 [16] = assay: Antileukemic activity against mouse L1210 cells allografted in female BDF1 mouse assessed as host mean survival time at 50 mg/kg, ip administered daily for 9 days as Klucel suspension starting 24 hrs after tumor inoculation relative to control; format: functional; details: route intraperitoneal; outline: as §1
L1210 [17] = assay: Antileukemic activity against mouse L1210 cells allografted in female BDF1 mouse assessed as change in body weight at 200 mg/kg, ip administered daily for 9 days as Klucel suspension starting 24 hrs after tumor inoculation; format: functional; details: route intraperitoneal; outline: as §2
Mus musculus [18] = assay: Toxicity in female BDF1 mouse allografted with mouse L1210 cells assessed as animal survival at 200 mg/kg, ip administered daily for 9 days as Klucel suspension starting 24 hrs after tumor inoculation measured on fifth day; format: organism-based; design: dose 200 mg/kg, route intraperitoneal; details: in vivo; outline: as §5
P388 [19] = assay: Antitumor activity against mouse P388 cells allografted in female CDF1 mouse assessed as change in body weight at 50 mg/kg, ip administered daily for 9 days as Klucel suspension starting 24 hrs after tumor inoculation; format: functional; details: route intraperitoneal; outline: as §4
Mus musculus [20] = assay: Toxicity in female CDF1 mouse allografted with mouse P388 cells assessed as animal survival at 50 mg/kg, ip administered daily for 9 days as Klucel suspension starting 24 hrs after tumor inoculation; format: organism-based; design: dose 50 mg/kg, route intraperitoneal; details: in vivo
Outline: (§7)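 P-388 leukemia ascitic fluid inoculated ip. Compound given ip as a suspension in Klucel (hydroxypropylcellulose), once daily for nine doses beginning 24 h post-inoculation. Acute toxicity assessed as toxicity-day survivors per group. Survival was followed up to 30 days, with 30-day survival counted as "cure". Follows NCI screening protocols.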

Mus musculus [21] = assay: Toxicity in female CDF1 mouse allografted with mouse P388 cells assessed as animal survival at 100 mg/kg, ip administered daily for 9 days as Klucel suspension starting 24 hrs after tumor inoculation; format: organism-based; design: dose 100 mg/kg, route intraperitoneal; details: in vivo; outline: as §7
[22] = Cytotoxicity against human 9KB cells treated as ethanol solution; format: functional; details: read-out: ED50 (the source's name)
Outline: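 Compound applied as an ethanol solution; activity read out as ED50 under the general screening protocol.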

P388 [23] = assay: Antitumor activity against mouse P388 cells allografted in female CDF1 mouse assessed as disease cures by measuring 30-days host survival at 200 mg/kg, ip administered daily for 9 days as Klucel suspension starting 24 hrs after tumor inoculation relative to control; format: functional; details: route intraperitoneal
Outline: (§8)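 P388 leukemia given as an ascitic fluid cell inoculum, ip, to mice of the strain and sex in each line. Nine daily ip doses were given in a Klucel (hydroxypropylcellulose) suspension, starting 24 h after inoculation. Read-out is median survival time as %T/C, with >125 taken as significant; a "cure" means 30-day survival.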

P388 [24] = assay: Antitumor activity against mouse P388 cells allografted in female CDF1 mouse assessed as disease cures by measuring 30-days host survival at 100 mg/kg, ip administered daily for 9 days as Klucel suspension starting 24 hrs after tumor inoculation relative to control; format: functional; details: route intraperitoneal; outline: as §8
P388 [25] = assay: Antitumor activity against mouse P388 cells allografted in female CDF1 mouse assessed as change in body weight at 100 mg/kg, ip administered daily for 9 days as Klucel suspension starting 24 hrs after tumor inoculation; format: functional; details: route intraperitoneal; outline: as §4
P388 [26] = assay: Antitumor activity against mouse P388 cells allografted in female CDF1 mouse assessed as disease cures by measuring 30-days host survival at 50 mg/kg, ip administered daily for 9 days as Klucel suspension starting 24 hrs after tumor inoculation relative to control; format: functional; details: route intraperitoneal; outline: as §8
P388 [27] = assay: Antitumor activity against mouse P388 cells allografted in female CDF1 mouse assessed as change in body weight at 200 mg/kg, ip administered daily for 9 days as Klucel suspension starting 24 hrs after tumor inoculation; format: functional; details: route intraperitoneal; outline: as §4
Mus musculus [28] = assay: Toxicity in female CDF1 mouse allografted with mouse P388 cells assessed as animal survival at 200 mg/kg, ip administered daily for 9 days as Klucel suspension starting 24 hrs after tumor inoculation; format: organism-based; design: dose 200 mg/kg, route intraperitoneal; details: in vivo; outline: as §7

SMILES: COC(=O)c1c(C(=O)OC)c(-c2ccc(Cl)c(Cl)c2)n2c1CCC2
- T/C (L1210 [1]): 98%
- Activity (L1210 [2]): 3.4 g
- T/C (L1210 [3]): 88%
- T/C (P388 [4]): 87%
- Activity (P388 [5]): 0.2 g
- Activity (L1210 [6]): 2.8 g
- Activity (Mus musculus [7]): Non-toxic
- T/C (P388 [8]): 88%
- T/C (P388 [9]): 89%
- Activity (Mus musculus [10]): Non-toxic
- Activity (Mus musculus [11]): Non-toxic
- Activity (Mus musculus [12]): Non-toxic
- Activity (Mus musculus [13]): Non-toxic
- Activity (P388 [14]): 0.2 g
- Activity (P388 [15]): -0.2 g
- T/C (L1210 [16]): 91%
- Activity (L1210 [17]): 1.1 g
- Activity (Mus musculus [18]): Non-toxic

SMILES: CNC(=O)OCc1c(COC(=O)NC)c(-c2ccccc2)n2c1CCC2
- T/C (L1210 [1]): 110%
- Activity (P388 [19]): -2.1 g
- Activity (L1210 [2]): -1.5 g
- Activity (Mus musculus [20]): Non-toxic
- T/C (L1210 [3]): 104%
- Activity (Mus musculus [21]): Non-toxic
- EC50 [22]: 22 µg/mL (≈ 61.6 µM)
- T/C (P388 [23]): 59%
- Activity (L1210 [6]): -2.6 g
- Activity (Mus musculus [7]): Non-toxic
- T/C (P388 [24]): 124%
- Activity (Mus musculus [10]): Non-toxic
- Activity (P388 [25]): -1.8 g
- T/C (P388 [26]): 124%
- Activity (P388 [27]): -3.5 g
- T/C (L1210 [16]): 104%
- Activity (Mus musculus [28]): Non-toxic
- Activity (L1210 [17]): -3.1 g
- Activity (Mus musculus [18]): Non-toxic

SMILES: OCc1c(CO)c(C(F)(F)F)n2c1CCC2
- Activity (P388 [19]): 2.1 g
- Activity (L1210 [2]): -1.1 g
- Activity (Mus musculus [20]): Non-toxic
- T/C (L1210 [3]): 104%
- EC50 [22]: 25 µg/mL (≈ 106 µM)
- T/C (P388 [23]): 108%
- Activity (L1210 [6]): -0.3 g
- Activity (Mus musculus [7]): Non-toxic
- T/C (P388 [24]): 104%
- Activity (Mus musculus [10]): Non-toxic
- Activity (P388 [25]): 0.6 g
- T/C (P388 [26]): 104%
- Activity (P388 [27]): 1.1 g
- T/C (L1210 [16]): 107%
- Activity (L1210 [17]): -2.8 g
- Activity (Mus musculus [18]): Toxic
